For orientation: IC50 means the concentration that inhibits the measured activity by half.

Bounds are passed on as bounds.

This note sets out measurements from ChEMBL document CHEMBL1148922, “Triterpenoids from Brazilian Ilex species and their in vitro antitrypanosomal activity” (J Nat Prod, 2004).

One assay relates to Trypanosoma cruzi. Nature of the assay: Antitrypanosomal activity against Trypanosoma cruzi Tulahuen CL2 by microdilution method. The format is functional, organism-based. In outline: (§1)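 In vitro test run by the WHO procedure, using serial microdilution in a 96-well microtiter integrated system.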
(In general: In broth dilution the organism is exposed to a series of concentrations in liquid medium.)

Another assay relates to Trypanosoma brucei. The assay can be described thus: Antitrypanosomal activity against Trypanosoma brucei S427 by microdilution method. The format is functional, organism-based. The essentials: as §1

For the molecule `CC(=O)O[C@H]1CC[C@]2(C)[C@H]3CC=C4[C@@H]5[C@@H](C)[C@H](C)CC[C@]5(C(=O)O)CC[C@@]4(C)[C@]3(C)CC[C@H]2C1(C)C` [O-ACETYLURSOLIC ACID], the IC50 was above 32 µM in the assay with Trypanosoma cruzi and 17 µM with Trypanosoma brucei.
For `C[C@H]1[C@H](C)CC[C@]2(C(=O)O[C@@H]3O[C@H](CO[C@@H]4O[C@H](CO)[C@@H](O)[C@H](O)[C@H]4O)[C@@H](O)[C@H](O)[C@H]3O)CC[C@]3(C)C(=CC[C@@H]4[C@@]5(C)CC[C@H](O[C@@H]6OC[C@H](O)[C@H](O[C@@H]7O[C@H](CO)[C@@H](O)[C@H](O)[C@H]7O)[C@H]6O[C@@H]6O[C@@H](C)[C@H](O)[C@@H](O)[C@H]6O)C(C)(C)[C@@H]5CC[C@]43C)[C@H]12` [MATESAPONIN 4] the same measures were above 32 µM and above 32 µM.
For `C[C@H]1[C@H](C)CC[C@]2(CO)CC[C@]3(C)C(=CC[C@@H]4[C@@]5(C)CC[C@H](O)C(C)(C)[C@@H]5CC[C@]43C)[C@H]12` [UVAOL] the same measures were above 32 µM and above 32 µM.
For `C[C@@H]1CC[C@]2(C(=O)O[C@@H]3O[C@H](CO)[C@@H](O)[C@H](O)[C@H]3O)CC[C@]3(C)C(=CC[C@@H]4[C@@]5(C)CC[C@H](O)[C@@](C)(CO)[C@@H]5CC[C@]43C)[C@@H]2[C@]1(C)O` [PEDUNCULOSIDE] the same measures were above 32 µM and above 32 µM.
Take `CC(=O)OC[C@H]1O[C@@H](OC(=O)[C@]23CC[C@@H](C)[C@@](C)(OC(C)=O)[C@H]2C2=CC[C@@H]4[C@@]5(C)CC[C@H](O[C@@H]6OC[C@H](OC(C)=O)[C@H](O[C@@H]7O[C@H](COC(C)=O)[C@@H](OC(C)=O)[C@H](OC(C)=O)[C@H]7OC(C)=O)[C@H]6OC(C)=O)C(C)(C)[C@@H]5CC[C@@]4(C)[C@]2(C)CC3)[C@H](OC(C)=O)[C@@H](OC(C)=O)[C@@H]1OC(C)=O` [PERACETYL ILEXOSIDE II]: the IC50 in the assay with Trypanosoma cruzi and with Trypanosoma brucei was above 32 µM each time.
`CC1(C)CC[C@]2(C(=O)O)CC[C@]3(C)C(=CC[C@@H]4[C@@]5(C)CC[C@H](O[C@@H]6O[C@H](CO)[C@H](O)[C@H](O)[C@H]6O[C@@H]6O[C@H](CO)[C@@H](O)[C@H](O)[C@H]6O)C(C)(C)[C@@H]5CC[C@]43C)[C@@H]2C1`: the values for the IC50 with Trypanosoma cruzi and in the assay on Trypanosoma brucei were 10 µM and 4 µM, respectively.
`CC1CS(=O)(=O)CCN1/N=C/c1ccc([N+](=O)[O-])o1` (configuration not stated) [NIFURTIMOX]: the IC50 in the assay with Trypanosoma cruzi was found to be 0.39 µM. This lies in the sub-micromolar range.
Take `C[C@H]1[C@H](C)CC[C@]2(C(=O)O[C@@H]3O[C@H](CO[C@@H]4O[C@H](CO)[C@@H](O)[C@H](O)[C@H]4O)[C@@H](O)[C@H](O)[C@H]3O)CC[C@]3(C)C(=CC[C@@H]4[C@@]5(C)CC[C@H](O[C@@H]6OC[C@H](O)[C@H](O[C@@H]7O[C@H](CO)[C@@H](O)[C@H](O)[C@H]7O)[C@H]6O)C(C)(C)[C@@H]5CC[C@]43C)[C@H]12` [MATESAPONIN 3]: the IC50 in the assay with Trypanosoma cruzi and in the assay on Trypanosoma brucei was above 32 µM each time.
For `C[C@H]1[C@H](C)CC[C@]2(C(=O)O[C@@H]3O[C@H](CO)[C@@H](O)[C@H](O)[C@H]3O)CC[C@]3(C)C(=CC[C@@H]4[C@@]5(C)CC[C@H](O[C@@H]6OC[C@H](O)[C@H](O[C@@H]7O[C@H](CO)[C@@H](O)[C@H](O)[C@H]7O)[C@H]6O)C(C)(C)[C@@H]5CC[C@]43C)[C@H]12` [MATESAPONIN 1], the half-maximal inhibitory concentration (IC50) with Trypanosoma cruzi and with Trypanosoma brucei was above 32 µM throughout.
`C[C@H]1CC[C@]2(C(=O)O)CC[C@]3(C)C(=CC[C@@H]4[C@@]5(C)CC[C@H](O[C@@H]6OC[C@H](O)[C@H](O)[C@H]6O)C(CO)(CO)[C@@H]5CC[C@]43C)[C@@H]2[C@]1(C)O` [BREVICUSPISAPONIN 2]: the figures for the IC50 in the assay on Trypanosoma cruzi and in the assay on Trypanosoma brucei were above 32 µM and 16 µM, respectively.
`CC1(C)CC[C@]2(C(=O)O[C@@H]3O[C@H](CO)[C@@H](O)[C@H](O)[C@H]3O)CC[C@]3(C)C(=CC[C@@H]4[C@@]5(C)CC[C@H](O[C@@H]6O[C@H](CO)[C@H](O)[C@H](O)[C@H]6O[C@@H]6O[C@H](CO)[C@@H](O)[C@H](O)[C@H]6O)C(C)(C)[C@@H]5CC[C@]43C)[C@@H]2C1`: the IC50 in the assay with Trypanosoma cruzi and in the assay on Trypanosoma brucei was above 32 µM in each case.
Consider `C[C@H]1[C@H](C)CC[C@]2(C(=O)O)CC[C@]3(C)C(=CC[C@@H]4[C@@]5(C)CC[C@H](O)C(C)(C)[C@@H]5CC[C@]43C)[C@H]12` [URSOLIC ACID], for which the IC50 with Trypanosoma cruzi and in the assay with Trypanosoma brucei was 4 µM throughout.
As to `C[C@H]1CC[C@]2(C(=O)O)CC[C@]3(C)C(=CC[C@@H]4[C@@]5(C)CC[C@H](O[C@@H]6OC[C@H](O)[C@H](O)[C@H]6O)[C@](C)(CO)[C@@H]5CC[C@]43C)[C@@H]2[C@]1(C)O` [BREVICUSPISAPONIN 1], the IC50 in the assay on Trypanosoma cruzi and in the assay with Trypanosoma brucei was above 32 µM each time.
Take `C[C@@H]1CC[C@]2(C(=O)O[C@@H]3O[C@H](CO)[C@@H](O)[C@H](O)[C@H]3O)CC[C@]3(C)C(=CC[C@@H]4[C@@]5(C)CC[C@H](O[C@@H]6OC[C@H](O)[C@H](O[C@@H]7O[C@H](CO)[C@@H](O)[C@H](O)[C@H]7O)[C@H]6O)C(C)(C)[C@@H]5CC[C@]43C)[C@@H]2[C@]1(C)O` [ILEKUDINOSIDE E]: the IC50 with Trypanosoma cruzi and in the assay on Trypanosoma brucei was above 32 µM in each case.
